Laboratory results published in ChEMBL document CHEMBL3596096, “Synthesis and biological evaluation of quinones derived from natural product komaroviquinone as anti-Trypanosoma cruzi agents” (Bioorg Med Chem Lett, 2015).
The source made the active and inactive calls. No cut-off for these calls is given here.

What was measured:
[1] = test system: Trypanosoma cruzi; assay: Antitrypanosomal activity against trypomastigotes stage of Trypanosoma cruzi infected in human HT1080 cells assessed as inhibition of parasite growth at 10 uM after 24 hrs by microscopic analysis; type: functional, organism-based; details: HT-1080
Outline: (§1)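 Trypomastigotes suspended in DMEM and exposed 24 h to a single compound concentration, alongside vehicle (0.1% ethanol) control and benznidazole. Live parasites were counted microscopically. Values are the mean of four independent experiments, with significance versus control by two-tailed unpaired Student's t-test.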

[2] = test system: Trypanosoma cruzi; assay: Antitrypanosomal activity against trypomastigotes stage of Trypanosoma cruzi infected in human HT1080 cells assessed as inhibition of parasite growth after 24 hrs by microscopic analysis; type: functional, organism-based; details: HT-1080, 24 h
Outline: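 Trypomastigotes suspended in DMEM and incubated 24 h with a range of compound concentrations or vehicle (0.1% ethanol). Live parasites were counted microscopically, and the IC50 was determined from the concentration series.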

[3] = test system: Trypanosoma cruzi; assay: Antitrypanosomal activity against trypomastigotes stage of Trypanosoma cruzi infected in human HT1080 cells assessed as inhibition of parasite growth at 1 uM after 24 hrs by microscopic analysis; type: functional, organism-based; details: HT-1080; outline: as §1
[4] = test system: HT-1080; assay: Induction of reactive oxygen species formation in human HT1080 cells at 10 to 50 µM by fluorometric analysis; type: functional, cell-based
Outline: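 Intracellular ROS in host HT1080 cells was measured with an intracellular ROS assay kit, read out as fluorescence intensity (RFU). H2O2 and benznidazole were included for comparison.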

For `COC1=C(C(C)C)C(=O)C2=C(C[C@@]34CCCC(C)(C)[C@@H]3C[C@]2(O)O4)C1=O` [KOMAROVIQUINONE], the “growth inhibition (GI)” value [1] was “Active”, the IC50 [2] was 250 nM and the “growth inhibition (GI)” value [3] was “Active”. For the same compound, the Activity [4] was “Active”.
In the case of `COC1=C(C(C)C)C(=O)C=C(CNC(=O)C2CCCCC2)C1=O`, the IC50 [2] is reported as 330 nM.
`COC1=C(C(C)C)C(=O)C=C(COc2cccnc2)C1=O` gave an IC50 [2] greater than 10000 nM.
Work on `COC1=C(C(C)C)C(=O)C=C(COc2ccccc2)C1=O` yielded an IC50 [2] greater than 10000 nM.
`COC1=C(C(C)C)C(=O)C=C(COC2CCCCC2)C1=O` gave an IC50 [2] greater than 10000 nM.
`COC1=C(C(C)C)C(=O)C=C(CN(C)C(=O)C2CCCCC2)C1=O` was tested, and the IC50 [2] was 1100 nM.
In the case of `COC1=C(C(C)C)C(=O)C=C(C[C@@]23CCCC(C)(C)[C@@H]2CC(=O)O3)C1=O`, the “growth inhibition (GI)” value [1] is reported as “Active” and the “growth inhibition (GI)” value [3] is reported as “Active”.
`COC1=C(C(C)C)C(=O)C=C(CN(C(=O)C2CCCCC2)C2CCCCC2)C1=O` was tested, and the IC50 [2] was 2400 nM.
In the case of `COC1=C(C(C)C)C(=O)C=C(CC(O)(Cn2cncn2)c2ccc(F)cc2F)C1=O` (centres undefined), the IC50 [2] is reported as 540 nM and the Activity [4] is reported as “Active”.
`COC(=O)C[C@@H]1C(Cc2cc(OC)c(C(C)C)c(OC)c2OC)=CCCC1(C)C` was tested, and the “growth inhibition (GI)” value [1] was “inactive”.
`COC1=C(C(C)C)C(=O)C=C(CC2(O)CCCCC2)C1=O` gave an IC50 [2] of 590 nM.
With `O=C(Cn1ccnc1[N+](=O)[O-])NCc1ccccc1` [BENZNIDAZOLE] the IC50 [2] was 6800 nM and the Activity [4] was “Active”.
For `COc1c(C[C@@]23CCCC(C)(C)[C@@H]2CC(=O)O3)c(I)c(OC)c(C(C)C)c1OC`, the “growth inhibition (GI)” value [1] was “inactive”.
Work on `COC1=C(C(C)C)C(=O)C=C(COC(C)C)C1=O` yielded an IC50 [2] greater than 10000 nM.
In the case of `COC1=C(C(C)C)C(=O)C=C(COC(Cn2cncn2)c2ccc(F)cc2F)C1=O` (centres undefined), the IC50 [2] is reported as 300 nM.
`COC1=C(C(C)C)C(=O)C=C(CN(C)C(=O)c2ccccc2)C1=O` showed an IC50 [2] greater than 10000 nM.
`COc1cc(C[C@@]23CCCC(C)(C)[C@@H]2CC(=O)O3)c(OC)c(OC)c1C(C)C` was tested, and the “growth inhibition (GI)” value [1] was “inactive”.
In the case of `COC1=C(C(C)C)C(=O)C(C(C)(C)O)=C(C)C1=O`, the “growth inhibition (GI)” value [1] is reported as “Active” and the “growth inhibition (GI)” value [3] is reported as “Active”.
With `COC1=C(C(C)C)C(=O)C=C(CN2CCCC2=O)C1=O` the IC50 [2] was greater than 10000 nM.
Compound `COC1=C(C(C)C)C(=O)C=C(Cn2cnc([N+](=O)[O-])c2)C1=O` has an IC50 [2] greater than 10000 nM.
With `COc1c2c(c(OC)c(C(C)C)c1OC)C1(O)C[C@H]3C(C)(C)CCC[C@@]3(C2)O1` the “growth inhibition (GI)” value [1] was “inactive”.
Compound `CCCCCCCC1=CC(=O)C(C(C)C)=C(OC)C1=O` has an IC50 [2] greater than 10000 nM.
With `COC1=C(C(C)C)C(=O)C=C(CC2CCCCC2)C1=O` the IC50 [2] was greater than 10000 nM.
With `COC1=C(C(C)C)C(=O)C=C(CC(C)(C)O)C1=O` the IC50 [2] was greater than 10000 nM.
For `COC1=C(C(C)C)C(=O)C=C(Cn2cncn2)C1=O`, the IC50 [2] was 9800 nM.
In the case of `COC1=C(C(C)C)C(=O)C=C(Cc2ccccc2)C1=O`, the IC50 [2] is reported as greater than 10000 nM.
Compound `COC1=C(C(C)C)C(=O)C=C(CN2C(=O)CCc3ccccc32)C1=O` has an IC50 [2] of 2000 nM.
